Laboratory results: ChEMBL document CHEMBL5360580 (Eur J Med Chem, 2023)
pEC50: −log10 of the molar value. The source made the active and inactive calls. No cut-off for these calls is given here.

How the values were obtained:
SARS-CoV-2 [1] = assay: Antiviral activity against SARS-CoV-2 infected in African green monkey Vero E6 cells assessed as inhibition of viral replication at 1 uM incubated for 24 hrs by IFA assay relative to control; format: functional; settings: Severe acute respiratory syndrome coronavirus 2, Vero C1008
[2] = Cmax in ICR mouse at 30 mg/kg, po measured upto 24 hrs by LC-MS/MS analysis; format: ADME, organism-based; parameters: dose 30 mg/kg, time < 24 hrs, route po; settings: in vivo
Procedure, shortened: (§1)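 Male-unspecified ICR (CD-1) mice, N = 3 per group, were fasted 12 h. Compound in DMSO/0.5% HMPC (5/95, v/v) was given orally at 30 mg/kg or intravenously at 2.5 mg/kg. Femoral-vein blood was drawn at 0.25, 0.5, 1, 2, 4, 8 and 24 h, and serum analyte levels were measured by LC-MS/MS.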

[3] = Aqueous solubility of compound at 0.5 mg/mL in presence of acetonitrile by HPLC analysis; format: physicochemical; settings: buffer
Procedure, shortened: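 Compound was suspended in water, vortexed vigorously and filtered through a 0.22 μm membrane. The filtrate was diluted 2-fold with 80% acetonitrile and analysed by reversed-phase amide HPLC. Concentration was read against a standard curve prepared from a 0.5 mg/mL solution in 80% acetonitrile. Single determination.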

[4] = Half life in ICR mouse at 30 mg/kg, po measured upto 24 hrs by LC-MS/MS analysis; format: ADME, organism-based; settings: in vivo; procedure, shortened: as §1
Vero C1008 [5] = assay: Downregulation of BECN1 level in African green monkey Vero E6 cells at 10 uM measured after 16 hrs by Western blotting analysis; format: functional, cell-based; settings: Chlorocebus sabaeus
Procedure, shortened: (§2)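 Vero-E6 cells in DMEM with 10% FBS were cultured overnight at 37 °C, 5% CO2, then treated with a concentration series for 16 h. Lysates were made in RIPA on ice and equalised for protein by BCA. Blots were probed for SKP2 or Beclin-1 plus β-actin and detected by ECL. The band-intensity ratio to β-actin was normalised to DMSO control.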

SARS-CoV-2 [6] = assay: Antiviral activity against SARS-CoV-2 infected in African green monkey Vero E6 cells assessed as inhibition of viral replication at 2.5 uM incubated for 24 hrs by IFA assay relative to control; format: functional; settings: Severe acute respiratory syndrome coronavirus 2, Vero C1008
[7] = Observed AUC (0 to infinity) in ICR mouse at 30 mg/kg, po measured upto 24 hrs by LC-MS/MS analysis; format: ADME, organism-based; parameters: dose 30 mg/kg, time < 24 hrs, route po; settings: in vivo; procedure, shortened: as §1
Vero C1008 [8] = assay: Downregulation of BECN1 level in African green monkey Vero E6 cells at 1 to 3 uM measured after 16 hrs by Western blotting analysis; format: functional, cell-based; settings: Chlorocebus sabaeus, dose 1-3 µM; procedure, shortened: as §2
Vero C1008 [9] = assay: Downregulation of SKP2 level in African green monkey Vero E6 cells at 0.3 to 10 uM measured after 16 hrs by Western blotting analysis; format: functional, cell-based; settings: Chlorocebus sabaeus, dose 0.3-10 µM; procedure, shortened: as §2
[10] = AUClast in ICR mouse at 30 mg/kg, po measured upto 24 hrs by LC-MS/MS analysis; format: ADME, organism-based; parameters: dose 30 mg/kg, time < 24 hrs, route po; settings: in vivo; procedure, shortened: as §1
[11] = Observed MRT (0 to infinity) in ICR mouse at 30 mg/kg, po measured upto 24 hrs by LC-MS/MS analysis; format: ADME, organism-based; settings: in vivo; procedure, shortened: as §1
Vero C1008 [12] = assay: Cytotoxicity against African green monkey Vero E6 cells assessed as reduction in cell viability measured after 48 hrs by CCK-8 assay; format: toxicity, cell-based; settings: chlorocebus sabaeus, vero c1008, 48 h
[13] = Selectivity index, ratio of CC50 for cytotoxicity against African green monkey Vero E6 to EC50 for antiviral activity against SARS-CoV-2 infected in African green monkey Vero E6 cells; format: toxicity, cell-based, Vero C1008; settings: read-out: Ratio CC50/EC50
SARS-CoV-2 [14] = assay: Antiviral activity against SARS-CoV-2 infected in African green monkey Vero E6 cells assessed as inhibition of viral replication incubated for 24 hrs by IFA assay; format: functional, organism-based; settings: Severe acute respiratory syndrome coronavirus 2, Vero C1008, 24 h
[15] = Prodrug conversion in ICR mouse plasma assessed as half life of compound 5-chloro-4-fluoro-2-hydroxy-N-(4-(trifluoromethoxy)phenyl)benzamide at 30 mg/kg, po and 2.5 mg/kg, iv measured upto 24 hrs by LC-MS/MS analysis; format: ADME, organism-based; settings: in vivo
Procedure, shortened: (§3)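 Prodrugs were given to fasted ICR (CD-1) mice (N = 3) in DMSO/0.5% HMPC (5/95), at 30 mg/kg po or 2.5 mg/kg iv. Serum from femoral-vein blood taken 0.25–24 h was analysed by LC-MS/MS for the released parent compound, with mole correction applied to the parameters.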

[16] = Prodrug conversion in ICR mouse plasma assessed as AUClast of compound 5-chloro-4-fluoro-2-hydroxy-N-(4-(trifluoromethoxy)phenyl)benzamide at 30 mg/kg, po and 2.5 mg/kg, iv measured upto 24 hrs by LC-MS/MS analysis; format: ADME, organism-based; parameters: dose 30 mg/kg, time < 24 hrs, route po; settings: in vivo; procedure, shortened: as §3
[17] = Prodrug conversion in ICR mouse plasma assessed as Cmax of compound 5-chloro-4-fluoro-2-hydroxy-N-(4-(trifluoromethoxy)phenyl)benzamide at 30 mg/kg, po and 2.5 mg/kg, iv measured upto 24 hrs by LC-MS/MS analysis; format: ADME, organism-based; parameters: time < 24 hrs, dose 30 mg/kg, route po; settings: in vivo; procedure, shortened: as §3
[18] = Prodrug conversion in ICR mouse plasma assessed as oral bioavailability of compound 5-chloro-4-fluoro-2-hydroxy-N-(4-(trifluoromethoxy)phenyl)benzamide at 30 mg/kg measured upto 24 hrs by LC-MS/MS analysis; format: ADME, organism-based; settings: in vivo; procedure, shortened: as §3
[19] = Prodrug conversion in ICR mouse plasma assessed as Observed AUC (0 to infinity) of compound 5-chloro-4-fluoro-2-hydroxy-N-(4-(trifluoromethoxy)phenyl)benzamide at 30 mg/kg, po and 2.5 mg/kg, iv measured upto 24 hrs by LC-MS/MS analysis; format: ADME, organism-based; parameters: time < 24 hrs, dose 30 mg/kg, route po; settings: in vivo; procedure, shortened: as §3
[20] = Prodrug conversion in ICR mouse plasma assessed as Observed MRT (0 to infinity) of compound 5-chloro-4-fluoro-2-hydroxy-N-(4-(trifluoromethoxy)phenyl)benzamide at 30 mg/kg, po and 2.5 mg/kg, iv measured upto 24 hrs by LC-MS/MS analysis; format: ADME, organism-based; settings: in vivo; procedure, shortened: as §3

Compound: O=C(NC(=O)c1cc(Cl)ccc1O)c1ccc(C(F)(F)F)cc1
- inhibition at 1 µM (SARS-CoV-2 [1]): < 10%

Compound: O=C(Nc1ccc([N+](=O)[O-])cc1Cl)c1cc(Cl)ccc1O [NICLOSAMIDE]
- Cmax [2]: 428 ng/mL
- solubility [3]: 0.16 µg/mL
- t1/2 [4]: 1.99 h
- Activity (Vero C1008 [5]): Active
- inhibition at 2.5 µM (SARS-CoV-2 [6]): 39%
- AUC [7]: 522 ng·h/mL
- Activity (Vero C1008 [8]): Active
- Activity (Vero C1008 [9]): Active
- AUClast [10]: 478 ng·h/mL
- MRT [11]: 2.81 h
- CC50 (Vero C1008 [12]): 1960 nM

Compound: O=C(Nc1ccc(C(F)(F)F)cc1)c1cc(Cl)cc([N+](=O)[O-])c1O
- inhibition at 1 µM (SARS-CoV-2 [1]): 50%

Compound: O=C(Nc1ccc(C(F)(F)F)cc1)c1cc(F)ccc1O
- selectivity ratio [13]: 0.98
- pEC50 (SARS-CoV-2 [14]): 5.79
- inhibition at 1 µM (SARS-CoV-2 [1]): 92%
- CC50 (Vero C1008 [12]): 1610 nM

Compound: O=C(NCc1ccc(C(F)(F)F)cc1)c1cc(Cl)ccc1O
- inhibition at 1 µM (SARS-CoV-2 [1]): 55%

Compound: Oc1ccc(Cl)cc1-c1nnc(-c2ccc(C(F)(F)F)cc2)[nH]1
- inhibition at 1 µM (SARS-CoV-2 [1]): < 10%

Compound: O=C(Nc1ccc(SC(F)(F)F)cc1)c1cc(Cl)c(F)cc1O
- selectivity ratio [13]: 1.63
- pEC50 (SARS-CoV-2 [14]): 5.79
- inhibition at 1 µM (SARS-CoV-2 [1]): 87%
- CC50 (Vero C1008 [12]): 2630 nM

Compound: CC(C)C(=O)Oc1cc(F)c(Cl)cc1C(=O)Nc1ccc(OC(F)(F)F)cc1
- t1/2 [15]: 3.03 h
- AUClast [16]: 17393 ng·h/mL
- solubility [3]: 0.53 µg/mL
- Cmax [17]: 5175 ng/mL
- F [18]: 39.75%
- AUC [19]: 17551 ng·h/mL
- MRT [20]: 5.52 h

Compound: COc1ccc(Cl)cc1C(=O)Nc1ccc(C(F)(F)F)cc1
- inhibition at 1 µM (SARS-CoV-2 [1]): < 10%

Compound: O=S(=O)(Nc1ccc(C(F)(F)F)cc1)c1cc(Cl)ccc1O
- inhibition at 1 µM (SARS-CoV-2 [1]): < 10%

Compound: CS(=O)(=O)Nc1ccc(NC(=O)c2cc(Cl)ccc2O)c(Cl)c1
- inhibition at 1 µM (SARS-CoV-2 [1]): < 10%

Compound: O=C(Nc1ccc(C(F)(F)F)cc1)c1ccccc1O
- inhibition at 1 µM (SARS-CoV-2 [1]): < 10%

Compound: O=C(Nc1ccc(C(F)(F)F)cc1)c1cc(Cl)ccc1O
- pEC50 (SARS-CoV-2 [14]): 5.88
- inhibition at 1 µM (SARS-CoV-2 [1]): 95%

Compound: O=C(Nc1ccc(C(F)(F)F)cc1)c1cc(Cl)cc(Cl)c1O
- inhibition at 1 µM (SARS-CoV-2 [1]): < 10%
